Results as given in publication PMC3309561 (Biochimica et biophysica acta, 2010).

System: 15 base pair duplex DNA
Test: Near-UV circular dichroism / UV absorbance titration of duplex DNA with peptide
Type: binding
Details: UV absorbance spectra during titration of duplex DNA, room temperature
Procedure, shortened: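 15 bp duplex DNA at 1.66 µM (typically 1–2 µM) was titrated at room temperature with small additions of a 5 mg/ml peptide stock. UV absorbance was acquired at the same time as the near-UV CD, in a 10 mm cell from 340 to 220 nm, across increasing peptide/DNA molar ratios. Uncorrected spectra show light scattering; zeroed spectra (340 nm) track 260 nm absorbance.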

Substance: GIGKFLHSAKKFGKAFVGEIMNS-NH2 [Magainin 2 amide]
- Turbidity (light scattering) above 310 nm of DNA with peptide: absence of turbidity
